Measurements of several laboratories.
Each line is one published result; the experiments were not run side by side.
Target: Dual specificity mitogen-activated protein kinase kinase 4 (MAP2K4, Homo sapiens, UniProt P45985)
Residues used in one study (P45985 1-399): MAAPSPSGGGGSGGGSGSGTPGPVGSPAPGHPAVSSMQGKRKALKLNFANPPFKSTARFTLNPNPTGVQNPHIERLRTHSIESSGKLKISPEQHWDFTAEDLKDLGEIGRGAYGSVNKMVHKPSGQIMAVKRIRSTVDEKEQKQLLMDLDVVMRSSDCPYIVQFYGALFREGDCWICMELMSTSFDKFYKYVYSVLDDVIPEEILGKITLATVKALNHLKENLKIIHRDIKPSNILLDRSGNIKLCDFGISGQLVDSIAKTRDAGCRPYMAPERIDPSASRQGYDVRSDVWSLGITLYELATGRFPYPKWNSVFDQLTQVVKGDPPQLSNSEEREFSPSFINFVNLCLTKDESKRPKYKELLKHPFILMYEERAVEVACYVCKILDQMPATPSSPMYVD

Structure (SMILES) | test | setting | remaining binding
Nc1c(C(=O)NCc2ccc(C(=O)NCCCC3CCCCC3)cc2)cnn1-c1ccccc1 | cell-free assay, competition with immobilised ligand | 0.1 µM | 100%
COc1cnc(Nc2cccc(S(N)(=O)=O)c2)nc1N1CCN(c2ccccc2)CC1 | binding, competition with immobilised ligand | 1 µM | 99%
CN(C)c1nccc(-c2cnn3ncccc23)n1 | binding | 1 µM | 81%
CS(=O)(=O)N1CCCC(NC(=O)[C@H](CCC2CCCCC2)NC(=O)c2ccc(CNC(=O)c3cnc4ccccn34)cc2)C1 (some centres unmarked) | cell-free assay, competition with immobilised ligand | 0.1 µM | 100%
C[C@@H]1CCN(c2nccc(-c3cnn4ncccc34)n2)C1 | binding | 1 µM | 69%
CNC(=O)[C@@H]1CC[C@@H](n2c(-c3ccc4cnccc4c3)nc3ccc(C(=O)NCc4cccc(C(N)=O)c4)cc32)C1 | binding, competition with immobilised ligand | 1 µM | 100%
CCN1CCN(Cc2ccc(C(=O)Nc3ccc(C)c(Oc4ccc5c(c4)CC(=O)N5)c3)cc2C(F)(F)F)CC1 | binding, competition with immobilised ligand | 1 µM | 100%
CN(C)c1ncc(F)c(-c2cnn3ncccc23)n1 | binding | 1 µM | 100%
CC(=O)N1CCC(c2ccc(C(=O)NC3=NCCN3)cc2C(F)(F)F)CC1 | cell-free assay, competition with immobilised ligand | 1 µM | 100%
c1cncc(-c2cccc(Nc3nccc(NC4CCCCC4)n3)c2)c1 | binding, competition with immobilised ligand | 10 µM | 64%
CS(=O)(=O)NCC[C@H](NC(=O)c1cncc2c1cnn2-c1ccc(F)cc1)c1ccnc(S(C)(=O)=O)c1 | cell-free assay, competition with immobilised ligand | 1 µM | 100%
CN(c1nccc(-c2cnn3ncccc23)n1)C1CC1 | binding | 1 µM | 100%
O=C(c1ccc(Nc2ncc(Cl)c(-c3cc4ccccc4s3)n2)cc1)N1CCC(N2CCCC2)CC1 | binding, competition with immobilised ligand | 1 µM | 69%
COc1ncc2cc3ccccc3nc2c1C#N | cell-free assay, competition with immobilised ligand | 5 µM | 100%
O=C(NCC1CCOCC1)c1n[nH]cc1NC(=O)c1c(F)cccc1F | binding, competition with immobilised ligand | 1 µM | 68%
N[C@@H]1CCN(c2nccc(-c3cnn4ncccc34)n2)C1 | binding | 1 µM | 99%
CO[C@H]1CC[C@H](CNc2ccc(S(=O)(=O)NC(=O)c3ccc(N4CCN(CC5=C(c6ccc(Cl)cc6)CC(C)(C)CC5)CC4)cc3Oc3cnc4[nH]ccc4c3)cc2[N+](=O)[O-])CC1 | cell-free assay, competition with immobilised ligand | 1 µM | 98%
COc1ccnn2ncc(-c3ccnc(N(C)C)n3)c12 | binding | 1 µM | 100%
O=C(c1ccc(Nc2nccc(-c3cc4ccccc4s3)n2)cc1)N1CCC(N2CCCC2)CC1 | binding, competition with immobilised ligand | 1 µM | 78%
COc1cc(-c2cn(C3CCc4ccccc4N(CC(F)(F)F)C3=O)nn2)ccc1-n1ccc(C)n1 (centres unmarked) | cell-free assay, competition with immobilised ligand | 1 µM | 100%
